Assay results taken from ChEMBL document CHEMBL1131154, “Quantitative structure-activity relationships of 2, 4-diamino-5-(2-X-benzyl)pyrimidines versus bacterial and avian dihydrofolate reductase” (J Med Chem, 1998).

Molecular target: T1, Dihydrofolate reductase (Gallus gallus, UniProt P00378)
T1 sequence (P00378 whole entry): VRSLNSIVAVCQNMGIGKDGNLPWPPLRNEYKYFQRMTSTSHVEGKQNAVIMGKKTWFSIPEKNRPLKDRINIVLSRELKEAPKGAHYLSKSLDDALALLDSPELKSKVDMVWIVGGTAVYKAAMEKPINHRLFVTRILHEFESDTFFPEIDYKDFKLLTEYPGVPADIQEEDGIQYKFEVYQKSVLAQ
Assay: Inhibition of chicken liver Dihydrofolate reductase (dihydrofolate reductase)
Procedure, shortened: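 Chicken liver DHFR vial (0.19 unit/mL) dissolved in 24 mL of 200 μM NADPH. Inhibitors in DMSO, final ≤0.5%. Activity with and without inhibitor read at 340 nm by stopped-flow spectrophotometry as NADPH is oxidized and dihydrofolate reduced.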
With `COc1ccccc1Cc1cnc(N)nc1N` the Ki was 28.8 µM. Work on `Nc1ncc(Cc2ccccc2F)c(N)n1` yielded a Ki of 43.7 µM. `C=CCOc1ccccc1Cc1cnc(N)nc1N` showed a Ki of 21.4 µM. `COCc1ccccc1Cc1cnc(N)nc1N` showed a Ki of 39.8 µM. For `Nc1ncc(Cc2ccccc2O)c(N)n1`, the Ki was 89.1 µM. In the case of `CS(=O)(=O)Oc1ccccc1Cc1cnc(N)nc1N`, the Ki is reported as 22.9 µM. For `Nc1ncc(Cc2ccccc2Br)c(N)n1`, the Ki was 12.3 µM. With `CCCCCCOc1ccccc1Cc1cnc(N)nc1N` the Ki was 7.94 µM. Compound `Nc1ncc(Cc2ccccc2Cl)c(N)n1` has a Ki of 17.4 µM. In the case of `Nc1ncc(Cc2ccccc2OCc2ccccc2)c(N)n1`, the Ki is reported as 9.12 µM. Compound `NC(=O)COc1ccccc1Cc1cnc(N)nc1N` has a Ki of 33.9 µM. For `Nc1ncc(Cc2ccccc2I)c(N)n1`, the Ki was 8.71 µM.

Tested on: not listed separately
Assay: Selectivity measured as log[1/Ki(Lactobacillus casei DHFR)]-log[1/Ki(chicken liver DHFR)]
Procedure, shortened: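 Selectivity index calculated as log(1/Ki) for L. casei DHFR minus log(1/Ki) for chicken liver DHFR. Both Ki values came from stopped-flow 340 nm NADPH-oxidation assays, with jackknife estimation.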
Compound `COc1ccccc1Cc1cnc(N)nc1N` has a Selectivity index of 0.46. `Cc1ccccc1Cc1cnc(N)nc1N` gave a Selectivity index of 0.49. For `CCCCOc1ccccc1Cc1cnc(N)nc1N`, the Selectivity index was -0.61. Compound `Nc1ncc(Cc2ccccc2F)c(N)n1` has a Selectivity index of 0.66. Compound `C=CCOc1ccccc1Cc1cnc(N)nc1N` has a Selectivity index of 0.2. Compound `COCc1ccccc1Cc1cnc(N)nc1N` has a Selectivity index of 0.15. With `Nc1ncc(Cc2ccccc2O)c(N)n1` the Selectivity index was -0.09. `CS(=O)(=O)Oc1ccccc1Cc1cnc(N)nc1N` showed a Selectivity index of -0.57. Work on `Nc1ncc(Cc2ccccc2Br)c(N)n1` yielded a Selectivity index of 0.09. With `CCCCCCOc1ccccc1Cc1cnc(N)nc1N` the Selectivity index was -1.1. For `Nc1ncc(Cc2ccccc2)c(N)n1`, the Selectivity index was 0.49. `Nc1ncc(Cc2ccccc2Cl)c(N)n1` showed a Selectivity index of 0.26. With `COc1cccc(Cc2cnc(N)nc2N)c1` the Selectivity index was 1.48. Compound `Nc1ncc(Cc2ccccc2OCc2ccccc2)c(N)n1` has a Selectivity index of -0.3. `NC(=O)COc1ccccc1Cc1cnc(N)nc1N` showed a Selectivity index of -0.37. `CCOc1ccccc1Cc1cnc(N)nc1N` showed a Selectivity index of 0.09. With `Nc1ncc(Cc2ccccc2I)c(N)n1` the Selectivity index was -0.12.

Molecular target: Dihydrofolate reductase (Lactobacillus casei, UniProt P00381)
Sequence (P00381 whole entry): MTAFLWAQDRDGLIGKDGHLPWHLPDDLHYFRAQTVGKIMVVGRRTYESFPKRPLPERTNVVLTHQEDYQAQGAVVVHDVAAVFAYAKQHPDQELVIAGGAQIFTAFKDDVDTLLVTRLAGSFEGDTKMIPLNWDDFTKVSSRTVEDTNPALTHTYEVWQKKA
Assay: Inhibition of Dihydrofolate reductase from Lactobacillus casei
Parameters: species or system Lacticaseibacillus casei
Procedure, shortened: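 L. casei DHFR, from lyophilized powder, dissolved to about 0.5 unit/mL in 0.05 M Tris pH 7.20 with 50 mM mercaptoethanol and stored at −20 °C. Dihydrofolate and NADPH solutions kept at 0 °C. Inhibitors in DMSO, final ≤0.5%. Stopped-flow spectrophotometry at 340 nm followed NADPH oxidation and dihydrofolate reduction. Ki with 95% confidence limits by jackknife.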
Compound `COc1ccccc1Cc1cnc(N)nc1N` has a Ki of 10 µM. Work on `Cc1ccccc1Cc1cnc(N)nc1N` yielded a Ki of 9.55 µM. For `CCCCOc1ccccc1Cc1cnc(N)nc1N`, the Ki was 35.5 µM. For `Nc1ncc(Cc2ccccc2F)c(N)n1`, the Ki was 9.55 µM. With `C=CCOc1ccccc1Cc1cnc(N)nc1N` the Ki was 13.5 µM. Work on `COCc1ccccc1Cc1cnc(N)nc1N` yielded a Ki of 28.2 µM. With `Nc1ncc(Cc2ccccc2O)c(N)n1` the Ki was 110 µM. In the case of `CS(=O)(=O)Oc1ccccc1Cc1cnc(N)nc1N`, the Ki is reported as 85.1 µM. In the case of `Nc1ncc(Cc2ccccc2Br)c(N)n1`, the Ki is reported as 10 µM. Compound `CCCCCCOc1ccccc1Cc1cnc(N)nc1N` has a Ki of 100 µM. Compound `Nc1ncc(Cc2ccccc2Cl)c(N)n1` has a Ki of 9.55 µM. In the case of `Nc1ncc(Cc2ccccc2OCc2ccccc2)c(N)n1`, the Ki is reported as 18.2 µM. `NC(=O)COc1ccccc1Cc1cnc(N)nc1N` showed a Ki of 79.4 µM. For `CCOc1ccccc1Cc1cnc(N)nc1N`, the Ki was 20 µM. Compound `Nc1ncc(Cc2ccccc2I)c(N)n1` has a Ki of 11.5 µM.
